Source: PubChem BioAssay (Johns Hopkins Ion Channel Center)
Only some compounds are listed: those with a hit (about 3.5% of all), similar ones and a draw of the others.
MrgX1 antag: blocks BAM8-22 activation of human MrgX1 receptor | Q96LB2 | MRGX1-HEK293 calcium flux, Fluo-4, BAM8-22 antagonism; stronger effect = lower value | B-score at 10 µM | 310,000 tested, 1.3% active | AID 588676;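 active means calcium-response B-score plate-corrected more than 3 library SD below zero, starting fluorescence within 5 deviations, no agonist response on first addition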;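 further: peak minus trough fluorescence over baseline after final BAM8-22 challenge near maximal dose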
Target sequence (Q96LB2 whole entry, looked up): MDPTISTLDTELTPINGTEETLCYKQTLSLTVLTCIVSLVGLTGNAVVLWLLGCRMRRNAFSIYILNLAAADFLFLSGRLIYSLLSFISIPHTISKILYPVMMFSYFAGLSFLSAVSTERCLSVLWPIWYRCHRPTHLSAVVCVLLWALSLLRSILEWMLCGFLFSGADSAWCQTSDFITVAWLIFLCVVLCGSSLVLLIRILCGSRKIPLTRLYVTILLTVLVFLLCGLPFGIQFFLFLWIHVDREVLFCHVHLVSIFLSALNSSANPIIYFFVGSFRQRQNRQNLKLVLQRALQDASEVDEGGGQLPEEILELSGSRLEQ
RGS4 act: RGS4 potentiation or activation. HEK293 M3R/inducible RGS4, carbachol calcium flux Fluo4; stronger effect = lower value. AID 463111. 310,000 tested, 0.92% active. B-score at 10 µM;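 active means B-score of the integrated calcium signal more than 4 SD below the library mean, with starting fluorescence not abnormally high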;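 further: negative B-score means reduced calcium response which marks RGS4 activation or potentiation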
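System – HEK293 FlpIn-TREx cells, stable M3R, doxycycline-inducible RGS4 · Reagent – ECmax carbachol challenge · Times – compound preincubation 20 min at room temperature before agonist · Technique – Fluo4 fluorescence kinetic imaging of calcium · Measure – B score of integrated Fluo4 ratio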
MrgX1 agonist: activates human MrgX1 receptor signaling. Q96LB2. MrgX1-HEK293 cells, Fluo-4 calcium fluorescence, agonist mode; stronger effect = higher value. B-score at 10 µM. 310,000 tested, 0.44% active;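 active means calcium response B-score plate-corrected fluorescence ratio at least 3 library SD, with starting fluorescence B-score inside 5 SD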
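times = overnight plating, then 30 min 37 °C plus 30 min room-temperature dye loading | assay system = stable human MrgX1 HEK293 cell line | input = fifteen thousand cells per well | signal = kinetic calcium dye fluorescence, Fluo-4 NW | dosing = compound delivered in addition one of three | read-out = B-scored fluorescence response ratio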
MrgX1 allo act: allosterically activates human MrgX1 receptor signaling. B-score at 10 µM. Q96LB2. MrgX1-HEK293, Fluo-4 calcium flux, FDSS; stronger effect = higher value. AID 588675. 310,000 tested, 0.63% active;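 active means plate-corrected calcium response at least 3 library SD above typical, normal starting fluorescence, not activating the receptor alone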;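 further: compound read alongside a low EC10 to EC30 dose of BAM8-22 agonist; peak minus trough fluorescence over baseline measured at the second addition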
RGS4 inh: inhibitors of human RGS4 | AID 463165 | B-score at 10 µM | HEK293 M3R/RGS4 inducible, Fluo-4 calcium flux; stronger effect = higher value; triggered by carbachol at its EC20 | 310,000 tested, 0.45% active;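 active means B-score, a plate-corrected calcium signal, over three deviations above library mean, with baseline fluorescence within five deviations of library mean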;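 further: RGS4 expression induced by doxycycline in cells with stable M3 receptor; B-score is computed from the integrated fluorescence ratio over baseline after carbachol; higher B-score means a larger calcium signal and so more RGS4 inhibition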
Target sequence (P49798 whole entry, looked up): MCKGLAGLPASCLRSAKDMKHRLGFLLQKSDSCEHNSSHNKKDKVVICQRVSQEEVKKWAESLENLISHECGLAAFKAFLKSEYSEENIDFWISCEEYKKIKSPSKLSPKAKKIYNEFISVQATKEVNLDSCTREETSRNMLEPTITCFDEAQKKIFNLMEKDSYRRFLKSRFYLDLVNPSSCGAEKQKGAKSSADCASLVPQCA
RGS4 inh valid: RGS4 inhibitor validation. shares compounds with RGS4 inh. HEK293 M3R/RGS4, carbachol calcium Fluo-4 fluorescence; carbachol added at its EC20; 0 = buffer wells, 100 = carbachol control. calcium response, % at 10 µM. 1,700 tested, 65% active. AID 492999;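 active means duplicate-averaged calcium response above the buffer-only control mean plus 5 SD of those controls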;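 further: integrated fluorescence ratio F max minus min over baseline F0; higher response in RGS4-induced cells means RGS4 inhibition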
M3R Ca ctr: counter-screen for RGS4 inhibitors: effect in non-induced cells; shares compounds with RGS4 inh; activity (percent), % at 10 µM; HEK293 M3R non-induced, carbachol calcium Fluo-4; submaximal (EC20) carbachol stimulus; buffer wells 0%, carbachol control wells 100%; 1,900 tested, 20% active; call rule not given here;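 further: RGS4 induction absent so cells express M3R without RGS4; higher means more calcium signal and flags a non-specific hit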
M3R basal Ca ctr: second RGS4 inhibitor counter-screen in uninduced cells lacking carbachol; calcium response (agonist-mode artifact), % at 10 µM; shares compounds with RGS4 inh; HEK293 M3R/RGS4 non-induced, Fluo-4 calcium, no carbachol; normalised: buffer wells 0%, carbachol wells 100%; 1,900 tested, 22% active;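 active means duplicate-averaged calcium rise in uninduced cells above buffer wells' mean plus 5 SD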
Of the large screens only hits and unclear results are named; the others gave an inactive call (follow-up assays come after a bar, where shown).

O=c1cc(C23CC4CC(CC(C4)C2)C3)[nH][nH]1	none
CCC1Sc2ccccc2N(CC(=O)NCc2ccc3c(c2)OCO3)C1=O (stereo not drawn)	none
COc1cc2c(cc1OC)C(CSc1ccccc1C(=O)O)=NC(C)(C)C2	RGS4 inh 5.6 | RGS4 inh valid 9.5% | M3R Ca ctr inactive | M3R basal Ca ctr inactive
CSCCC(NC(=O)COc1ccccc1)C(=O)N1CCCC(C)C1 (stereo not drawn)	none
COC(=O)C1=C(CS(=O)(=O)c2ccccc2)NC(=O)NC1c1ccc(OC)c(OC)c1 (stereo not drawn)	none | RGS4 inh valid inactive | M3R Ca ctr inactive | M3R basal Ca ctr inactive
O=C1/C(=C/c2cccnc2)CC/C1=C\c1cccnc1	RGS4 inh 6.94 | RGS4 inh valid 19.5% | M3R Ca ctr inactive | M3R basal Ca ctr inactive
COc1cccc(/C=N/c2sc(Cc3ccccc3)c(C)c2C(N)=O)c1O	RGS4 inh 5 | RGS4 inh valid 24% | M3R Ca ctr 36% | M3R basal Ca ctr inactive
Cc1cc(-c2cc(N)n(-c3ccccc3)n2)c(C)n1C1CCCC1	none
CCOC(=O)C(=NCCCN1CCOCC1)NNc1cccc(C(F)(F)F)c1	none
Cc1ccc(OCC(=O)N(C)CC(=O)N(CC(C)C)c2c(N)n(CC(C)C)c(=O)[nH]c2=O)c(C)c1	none
Cc1ccc2nc(NNC(=O)c3ccc(S(=O)(=O)N4CCc5ccccc5C4)cc3)sc2c1	none | M3R Ca ctr inactive | M3R basal Ca ctr inactive
COc1ccccc1-c1nnc2n1N=C(c1ccc(O)c(O)c1)CS2	none | M3R Ca ctr inactive | M3R basal Ca ctr inactive
O=C(C1=C[C@H](C2CC2)C[C@H](OCCCCO)O1)N1CCOCC1	none
O=[N+]([O-])/C=C/c1cn(Cc2ccc(F)cc2)c2ccccc12	MrgX1 allo act 7.4, RGS4 inh 6 | RGS4 inh valid 42% | M3R Ca ctr inactive | M3R basal Ca ctr 68%
O=C1NN(c2ccc(F)c(Cl)c2)C(=O)/C1=C\c1cccc(OC(=O)c2cccs2)c1	MrgX1 agonist 27, RGS4 inh 18 | RGS4 inh valid 58% | M3R Ca ctr inactive | M3R basal Ca ctr 14%
Cc1[nH]c(=O)nc(SCc2cccc(Cl)c2)c1C#N	none
Cc1ccc(-n2cc(-c3ccccc3)c3c(N4CCN(C)CC4)ncnc32)cc1	none
Cc1cc(Cl)ccc1OCCCC(=O)NCCN1C(=O)S/C(=C\c2cccnc2)C1=O	none
CCOc1ccc(NC(=O)CSc2nc3ccccc3nc2N2CC(C)OC(C)C2)cc1 (stereo not drawn)	none
O=C1NN(c2ccccc2)C(=O)/C1=C\c1cccc(OC(=O)c2cccs2)c1	MrgX1 agonist 27, RGS4 inh 20 | RGS4 inh valid 70% | M3R Ca ctr inactive | M3R basal Ca ctr inactive
COc1ccc(CNC(=O)C2CC(O)CN2C(=O)Nc2ccccc2)cc1 (stereo not drawn)	none (no result: MrgX1 antag, MrgX1 agonist, MrgX1 allo act)
N#Cc1c(Cl)c(Cl)c2nnc(-c3ccc(Br)cc3)n2c1Cl	RGS4 inh 6 | RGS4 inh valid 8.0% | M3R Ca ctr inactive | M3R basal Ca ctr 11%
O=C(OCC(=O)N1CCN(C(=O)c2ccco2)CC1)c1cc(-c2ccccc2)nc2ccccc12	none
CCc1ccc(N2CC(C(=O)N/N=C/c3cc([N+](=O)[O-])ccc3O)CC2=O)cc1 (stereo not drawn)	none | M3R Ca ctr 57% | M3R basal Ca ctr inactive
O=S(=O)(c1ccccc1)N1CCc2ccccc2C1	none
CC1(C)CC(=O)C=C(c2cccnc2)C1	none
Cc1ccc(C(C2C(=O)CC(C)(C)CC2=O)C2C(=O)CC(C)(C)CC2=O)s1	RGS4 inh 25 | RGS4 inh valid 17% | M3R Ca ctr inactive | M3R basal Ca ctr inactive
O=C(Nc1cccnc1Cl)c1ccc(Cl)cc1	none
O=C(N/N=C/c1ccc(-c2cccc([N+](=O)[O-])c2)o1)[C@H]1C[C@@H]1c1ccccc1	RGS4 inh 5.7 | RGS4 inh valid inactive | M3R Ca ctr inactive | M3R basal Ca ctr inactive
Clc1ccc(CN2C3=NCCCN3c3ccccc32)c(Cl)c1	none
Cn1cc(C(=O)N2CCN(c3cccc(Cl)c3)CC2)c(=O)c2cc(S(=O)(=O)N3CCOCC3)ccc21	none
C=CCSc1nc2ccccc2n1C(=O)/C=C/c1cc(OC)c(OC)c(OC)c1	none
CCCn1c(C(CO)Nc2nc(C)cs2)nc2ccccc21 (stereo not drawn)	none
FC(F)(F)c1ccc(N=Cc2sc(N3CCOCC3)nc2-c2ccccc2)cc1	RGS4 inh 5.5 | RGS4 inh valid 5.5% | M3R Ca ctr inactive | M3R basal Ca ctr inactive
CC1(C)OC(=O)C(=CNCCc2ccc(O)cc2)C(=O)O1	RGS4 inh 5.7 | RGS4 inh valid inactive | M3R Ca ctr inactive | M3R basal Ca ctr inactive
O=C(Nc1ccccc1)NC1(C(=O)NCc2cccs2)CCCCC1	none
CC(C)C(=O)Nc1ccc(C(=O)NNC(=S)NC(=O)c2cccs2)cc1	none
CC(C)(C)C(=O)Nc1ccccc1N1CCN(c2ccc(F)cc2)CC1	none
NC(=O)C1=NOC(CNc2ncc(C(F)(F)F)cc2Cl)C1 (stereo not drawn)	none | RGS4 inh valid inactive | M3R Ca ctr inactive | M3R basal Ca ctr inactive
O=C(NNC(=S)Nc1ccc(Cl)cc1Cl)c1ccc(N2CCOCC2)c([N+](=O)[O-])c1	RGS4 inh 5.2 | RGS4 inh valid 9.5% | M3R Ca ctr 34% | M3R basal Ca ctr inactive
Cc1cccc(NC(=S)NNC(=O)c2csc3c2CCC(C)C3)c1 (stereo not drawn)	RGS4 inh 6.13 | RGS4 inh valid 16.0% | M3R Ca ctr inactive | M3R basal Ca ctr inactive
COc1ccc(NC(=O)CCNS(=O)(=O)c2cccc3nonc23)cc1	none
O=C(c1ccco1)N1CCN(c2ncnc3c(-c4ccccc4)nsc23)CC1	none | M3R Ca ctr inactive | M3R basal Ca ctr inactive
OC(CCN1CCCC1)(c1ccccc1)C1CCCCC1 (stereo not drawn)	none
CCc1ccccc1-n1ncc(C(=O)Nc2ccccc2OC)c1C	RGS4 inh 7.41 | RGS4 inh valid inactive | M3R Ca ctr inactive | M3R basal Ca ctr 31.5%
Cc1c(Cl)ccc2sc(NC(=O)C3CC3)nc12	RGS4 inh 6.2 | RGS4 inh valid 8.0% | M3R Ca ctr inactive | M3R basal Ca ctr inactive
CCOc1ccc(C(=O)CC(Sc2ccc(C)cc2)C(=O)O)cc1 (stereo not drawn)	none | RGS4 inh valid inactive | M3R Ca ctr inactive | M3R basal Ca ctr inactive
